Laboratory results reported in ChEMBL document CHEMBL4715831, “Design and synthesis of 2-((1H-indol-3-yl)thio)-N-phenyl-acetamides as novel dual inhibitors of respiratory syncytial virus and influenza virus A” (Eur J Med Chem, 2020).

Legend:
[1] = tested on: Influenza A virus; experiment: Antiviral activity against Influenza A virus A/WSN/33(H1N1) infected in human HEK293T cells measured after 24 hrs by Gaussia luciferase reporter gene method; assay type: functional, organism-based; conditions: A/WSN/1933(H1N1); for EC50: HEK-293T
In short: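 HEK293T cells carrying a Gaussia luciferase reporter that is activated by IAV, infected with A/WSN/33 (H1N1) for 1 h at room temperature, then cultured 24 h at 37 °C with serially diluted compound. Supernatant Gluc read with coelenterazine-h (16.7 μM in PBS) as 0.5-s photon counts. Normalized to control set as 100%; ribavirin positive control; three experiments.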

[2] = tested on: Influenza A virus; experiment: Antiviral activity against Influenza A virus A/WSN/33(H1N1) infected in MDCK cells measured after 24 hrs by Gaussia luciferase reporter gene method; assay type: functional, organism-based; conditions: A/WSN/1933(H1N1)
In short: (§1)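 MDCK cells infected with IAV A/WSN/33 (H1N1) or H3N2 for 1 h at room temperature, then cultured in fresh DMEM with serially diluted compound for 24 h at 37 °C. Gluc activity in the medium read with coelenterazine-h (16.7 μM in PBS). Normalized to control set as 100%; ribavirin positive control; mean ± SD of three experiments.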

[3] = tested on: Influenza A virus; experiment: Antiviral activity against Influenza A virus A/WSN/33(H1N1) infected in HEK293T cells assessed as inhibition of viral replication at 20 uM measured after 24 hrs by Gaussia luciferase reporter gene method relative to control; assay type: functional; conditions: A/WSN/1933(H1N1), HEK-293T
In short: (§2)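 Time-of-addition assay: compound at 20 μM added before infection or at infection (0 h) in HEK293T-Gluc cells infected with A/WSN/33 (H1N1). Supernatant Gaussia luciferase measured after 24 h with coelenterazine-h. Values normalized to the DMSO control, set as 100%; ribavirin positive control. Mean ± SD, three independent experiments.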

[4] = Safety index, ratio of CC50 for human HEp-2 cells to EC50 for GFP-fused wild-type RSV subgroup A long infected in human HEp-2 cells; assay type: toxicity, cell-based; conditions: read-out: Ratio CC50/EC50
[5] = tested on: Influenza A virus; experiment: Antiviral activity against Influenza A virus A/WSN/33(H1N1) infected in HEK293T cells assessed as relative fluorescence intensity at 20 uM measured after 24 hrs by Gaussia luciferase reporter gene method; assay type: functional, A/WSN/1933(H1N1); in short: as §2
[6] = Antiviral activity against H3N2 infected in MDCK cells measured after 24 hrs by Gaussia luciferase reporter gene method; assay type: functional, cell-based, H3N2 subtype; conditions: Influenza A virus; in short: as §1
[7] = tested on: Influenza A virus; experiment: Antiviral activity against Influenza A virus A/WSN/33(H1N1) infected in HEK293T cells assessed as inhibition of viral replication at 20 uM pretreated for 2 hrs followed by viral infection and measured after 24 hrs by Gaussia luciferase reporter gene method relative to control; assay type: functional; conditions: A/WSN/1933(H1N1), HEK-293T, time 26 hrs; in short: as §2
[8] = tested on: Influenza A virus; experiment: Antiviral activity against Influenza A virus A/WSN/33(H1N1) infected in human HEK293T cells assessed as inhibition of viral replication at 10 uM measured after 24 hrs by Gaussia luciferase reporter gene method relative to control; assay type: functional; conditions: A/WSN/1933(H1N1), HEK-293T
[9] = Cytotoxicity against human HEp-2 cells assessed as reduction in cell viability measured after 48 hrs by MTS assay; assay type: cell-based
In short: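 HEp-2 cells plated; after 24 h, compound added and cells incubated 48 h. MTS (2 mg/ml) then added for 3 h at 37 °C in 5% CO2 and absorbance read at 490 nm. Untreated control set as 100%.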

[10] = tested on: Respiratory syncytial virus; experiment: Antiviral activity against GFP-fused wild-type RSV subgroup A Long infected in human HEp-2 cells measured 24 to 72 hrs post infection by fluorescence assay; assay type: functional, cell-based
In short: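 HEp-2 cells plated, then after 24 h infected with RSV-mGFP using 3-fold serially diluted inocula starting from 3 × 10^4 pfu/well. Compounds came from a 100 mM DMSO stock, diluted as indicated. RFU read at 479/517 nm at 24, 48 and 72 h post-infection, with non-infected cells as background. Mean ± SD of at least three experiments.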

[11] = tested on: Influenza A virus; experiment: Antiviral activity against Influenza A virus A/WSN/33(H1N1) infected in HEK293T cells co-transfected with NP/PA/PB1/PB2 complex assessed as inhibition of viral replication after 24 hrs by mini-genome replicon system based luciferase assay; assay type: functional, organism-based; conditions: A/WSN/1933(H1N1); for EC50: HEK-293T
In short: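 Minigenome assay: vRNA transcription read as luciferase activity 24 h after transfection. Normalized to control set as 100%. Mean ± SD of three independent experiments.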

[12] = Safety index, ratio of CC50 for HEK293T cells to EC50 for antiviral activity against Influenza A virus A/WSN/33(H1N1) infected in human HEK293T cells; assay type: toxicity, cell-based; conditions: read-out: Ratio CC50/EC50
[13] = tested on: Influenza A virus; experiment: Antiviral activity against Influenza A virus A/WSN/33(H1N1) infected in HEK293T cells assessed as relative fluorescence intensity at 20 uM pretreated for 2 hrs followed by viral infection and measured after 24 hrs by Gaussia luciferase reporter gene method; assay type: functional, A/WSN/1933(H1N1); conditions: time 26 hrs; in short: as §2
[14] = Cytotoxicity against HEK293T cells assessed as reduction in cell viability measured after 48 hrs by CCK8 assay; assay type: cell-based, HEK-293T; conditions: human
In short: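 293T cells treated for 48 h with six compound concentrations from 12.5 to 200 μM, with DMSO-only cells as control. CCK-8 then added for 1 h at 37 °C and OD read at 450 nm. Mean ± SD of three experiments.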

[15] = Cytotoxicity against human HEp-2 cells assessed as cell viability at 50 uM measured after 48 hrs by MTS assay relative to control; assay type: cell-based; conditions: read-out: Activity
[16] = tested on: Respiratory syncytial virus; experiment: Antiviral activity against GFP-fused wild-type RSV subgroup A Long infected in human HEp-2 cells at 50 uM measured 24 to 72 hrs post infection by fluorescence assay relative to control; assay type: functional; conditions: time 24-72 hrs
[17] = tested on: Respiratory syncytial virus; experiment: Antiviral activity against GFP-fused wild-type RSV subgroup A Long infected in human HEp-2 cells assessed as reduction in viral infection at 20 uM measured 24 to 72 hrs post infection by fluorescence assay relative to control; assay type: functional, Respiratory syncytial virus type A; set-up: scale not given: the % may be the effect or the level left; conditions: time 24-72 hrs
In short: (§3)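 RSV-mGFP infection of HEp-2 cells with compound at 20 μM added at the time of infection (0 h). Fluorescence read at excitation 479 nm and emission 517 nm at 24, 48 and 72 h post-infection. Values normalized to the DMSO control, set as 1; ribavirin was the positive control. Mean ± SD of three independent experiments.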

[18] = tested on: Respiratory syncytial virus; experiment: Antiviral activity against GFP-fused wild-type RSV subgroup A Long infected in human HEp-2 cells assessed as reduction in viral infection at 20 uM pretreated for 1 hr followed by viral infection measured 24 to 72 hrs post infection by fluorescence assay relative to control; assay type: functional, Respiratory syncytial virus type A; set-up: scale not given: the % may be the effect or the level left; conditions: time 24-73 hrs
In short: (§4)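 HEp-2 cells exposed to compound at 20 μM 1 h before RSV-mGFP infection (−1 h). GFP fluorescence read at 479/517 nm at 24, 48 and 72 h post-infection. Signal normalized to the DMSO control, set as 1; ribavirin was the positive control. Mean ± SD, three independent experiments.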

[19] = tested on: Respiratory syncytial virus; experiment: Antiviral activity against GFP-fused wild-type RSV subgroup A Long infected in human HEp-2 cells assessed as relative fluorescence intensity at 20 uM measured 24 to 72 hrs post infection by fluorescence assay; assay type: functional, Respiratory syncytial virus type A; in short: as §3
[20] = tested on: Respiratory syncytial virus; experiment: Antiviral activity against GFP-fused wild-type RSV subgroup A Long infected in human HEp-2 cells assessed as relative fluorescence intensity at 20 uM pretreated for 1 hr followed by viral infection measured 24 to 72 hrs post infection by fluorescence assay; assay type: functional, Respiratory syncytial virus type A; conditions: time 24-73 hrs; in short: as §4

| Compound | Activity [1] | EC50 [1] | EC50 [2] | inhibition at 20 µM [3] | selectivity ratio [4] | RFU [5] | EC50 [6] | inhibition at 20 µM [7] | inhibition at 10 µM [8] | CC50 at 48 h [9] | Activity [10] | EC50 [10] | inhibition [11] | EC50 [11] | selectivity ratio [12] | RFU [13] | CC50 at 48 h [14] | viability at 48 h, 50 µM [15] | inhibition at 50 µM [16] | also measured |
| --- | --- | --- | --- | --- | --- | --- | --- | --- | --- | --- | --- | --- | --- | --- | --- | --- | --- | --- | --- | --- |
| CCOc1ccccc1NC(=O)CSc1c[nH]c2cc(Cl)ccc12 | Dose-dependent effect | 1.53 µM | 2.42 µM | 99.7% | 5.36 | 0.22 | 1.58 µM | 99.7% | > 85% | 29.9 µM | Dose-dependent effect | 5.58 µM | Dose-dependent effect | 1.98 µM | > 65.4 | 0.14 | > 100 µM |  |  |  |
| O=C(CSc1c[nH]c2ccccc12)Nc1ccc(Cl)c(Cl)c1 |  |  |  |  | 1.15 |  |  |  |  | 37.5 µM |  | 32.7 µM |  |  |  |  |  | 81.8% | 77.1% |  |
| CCOc1ccccc1NC(=O)CSc1c[nH]c2ccccc12 |  |  |  |  | 1.76 |  |  |  |  | 20.7 µM |  | 11.8 µM |  |  |  |  |  | 65.2% | 83.2% |  |
| CCOc1ccccc1NC(=O)CSc1c[nH]c2ccc(OC)cc12 | Dose-dependent effect | 1.27 µM |  |  | 379 |  |  |  | > 85% | 1830 µM | Dose-dependent effect | 4.82 µM |  |  | > 79.4 |  | > 100 µM |  |  | Activity [17]: 99.89%; Activity [18]: 99.4%; RFU [19]: 0.11; RFU [20]: 0.06 |
| CCOc1ccccc1NC(=O)CSc1c[nH]c2c(Br)c(OC)ccc12 | Dose-dependent effect | 1.9 µM | 3.25 µM | 99.7% | 3.3 | 0.28 | 1.5 µM | 99.7% | > 85% | 9.65 µM | Dose-dependent effect | 2.92 µM | Dose-dependent effect | 3.89 µM | > 52.6 | 0.14 | > 100 µM |  |  |  |
